Sampled rows, rich in hits. Any-hit rate of the full collection: about 0.74%.
ARFGAP1 inhibitor – inhibitors of rat ARFGAP1 GAP activity, primary screen, biochemical, fluorescence polarization, GDP tracer; inhibition, % at 16.5 µM; actives 0.26% (n = 360,000); Arfgap1-stimulated ARF1 GTP hydrolysis, GDP FP detection; ADP-ribosylation factor GTPase-activating protein 1 (Rattus norvegicus), Q62848; AID 651572, 2012;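 active means inhibition above a per-plate limit, mean inhibition of low control wells plus 3 SD, cut at about 25% in these data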
Target sequence (Q62848 1-136 limits assumed): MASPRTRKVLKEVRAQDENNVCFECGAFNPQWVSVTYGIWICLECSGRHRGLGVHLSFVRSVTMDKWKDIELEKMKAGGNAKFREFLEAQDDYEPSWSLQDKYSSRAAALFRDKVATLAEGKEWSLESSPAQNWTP
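System: truncated rat Arfgap1 GAP domain / Medium: HEPES-based buffer, pH 7.5 / Also added: N-terminally truncated human ARF1-GTP substrate / Incubation: enzyme reaction 120 min at 25 °C after 20 min preincubation / Measured by: FP of antibody-bound GDP Alexa 633 tracer, ex 620/em 688 nm / Replicates: singlicate, each compound tested once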
Tn7 DDE FP – inhibitors of Tn7 peptide binding to fibrin DD(E), primary screen, biochemical, fluorescence polarization, human fibrin, Tn7 probe. Fibrinogen beta chain (Homo sapiens), P02675. FP displacement of FITC-Tn7 peptide from fibrin DD(E); 0% = median of compound wells per plate. inhibition, % at 8.3 µM. actives 0.13% (n = 370,000). AID 720508, 2013;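 active means inhibition above the mean of compounds falling within the control limits plus 3 SD of them, cut at about 14% in these data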
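Assay system: Fibrin-DD(E) protein isolated from polymerized human fibrin clots; read-out basis: percent inhibition; medium: Tris/NaCl/CaCl2 buffer, pH 7.8; signal: FP measurement; incubation: 10 min plus 3 h, room temperature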
ASAP1 GAP inh – inhibitors of human ASAP1 ArfGAP activity, primary screen, biochemical, fluorescence polarization; Arf-GAP with SH3 domain, ANK repeat and PH domain-containing protein 1 (Homo sapiens), …; ASAP1-stimulated ARF1 GTP hydrolysis, GDP FP detection; inhibition, % at 16.5 µM; actives 0.19% (n = 360,000); in the data active means inhibition above about 25%
DDE Tn6 FP inh – inhibitors of Tn6 peptide binding to fibrin DD(E), primary screen, biochemical, fluorescence polarization, human fibrin, Tn6 probe | Fibrinogen beta chain (Homo sapiens), P02675 | Fibrin DD(E) TRITC-Tn6 fluorescence polarization displacement | inhibition, % at 8.3 µM | actives 0.21% (n = 370,000) | AID 720509, 2013;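 active means inhibition above a per-campaign cutoff: mean of compounds within control limits plus 3 SD, cut at about 15% in these data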
ASAP1 inh confirm – ASAP1 GAP activity inhibitors, confirmation, biochemical, fluorescence polarization, human, triplicate; shares compounds with ASAP1 GAP inh; actives 37% (n = 620); ASAP1-stimulated Arf1 GTPase, GDP fluorescence polarization; inhibition, % at 16.5 µM;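 active means mean inhibition over triplicates exceeds the hit threshold derived for the earlier primary screening run, cut at about 25% in these data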
ARFGAP1 inh conf – ARFGAP1 inhibitor hit confirmation, biochemical, fluorescence polarization, triplicate; inhibition, % at 16.5 µM; ARFGAP1-stimulated ARF1 GTP hydrolysis, GDP tracer FP; actives 30% (n = 890); shares compounds with ARFGAP1 inhibitor;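 active means average inhibition over triplicates above the hit cutoff set in the earlier primary screen, cut at about 25% in these data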
Target sequence (Q62848 whole entry, looked up): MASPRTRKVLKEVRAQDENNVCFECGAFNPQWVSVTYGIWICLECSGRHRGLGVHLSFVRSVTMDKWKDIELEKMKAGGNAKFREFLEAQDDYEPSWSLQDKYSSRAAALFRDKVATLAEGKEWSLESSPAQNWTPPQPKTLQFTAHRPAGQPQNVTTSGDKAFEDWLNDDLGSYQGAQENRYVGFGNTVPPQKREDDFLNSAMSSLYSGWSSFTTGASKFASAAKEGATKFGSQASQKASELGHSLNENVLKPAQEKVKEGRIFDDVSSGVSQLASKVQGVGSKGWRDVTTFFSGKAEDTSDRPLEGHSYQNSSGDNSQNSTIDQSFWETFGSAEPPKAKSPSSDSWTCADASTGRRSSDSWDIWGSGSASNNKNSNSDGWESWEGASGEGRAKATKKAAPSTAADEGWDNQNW
Each line names hits and unclear results; the compound was inactive in the other large screens (follow-up assays come after a bar, where shown).

Cc1cc(C(=O)COC(=O)c2n[nH]c3ccccc23)c(C)n1C	ARFGAP1 inhibitor 33, ASAP1 GAP inh 34 | ASAP1 inh confirm 35 | ARFGAP1 inh conf 52
CC(C)C[C@H]1COc2cc(Br)ccc2S(=O)(=O)N1Cc1cn(CCC2OCCCO2)nn1	none (no result: ARFGAP1 inhibitor, ASAP1 GAP inh)
O=C(CSc1nnnn1-c1ccccc1)Nc1nsc(-c2ccccc2)n1	none
COC(=O)[C@H]1C[C@@]2(C)c3ccccc3N(S(=O)(=O)c3ccccc3)[C@H]2N1	none (no result: ARFGAP1 inhibitor, ASAP1 GAP inh)
c1ccc(Oc2ccc(-c3cc(NCCc4cccnc4)n4nccc4n3)cc2)cc1	none
CC(C)[C@H](NC(=O)[C@@H]1CCCN1)C(=O)N1CCC2CCN(S(=O)(=O)c3ccccc3)CC21 (stereo partly specified)	none (no result: ARFGAP1 inhibitor, ASAP1 GAP inh)
CC(=O)c1cccc(NC(=O)c2cccc3c(-c4cccnc4)coc23)c1	ARFGAP1 inhibitor 26, ASAP1 GAP inh 35 | ASAP1 inh confirm 26 | ARFGAP1 inh conf 29
O=C(O)CSc1cc(NS(=O)(=O)c2cccc([N+](=O)[O-])c2)c2ccccc2c1O	ARFGAP1 inhibitor 25, ASAP1 GAP inh 28 | ASAP1 inh confirm inactive | ARFGAP1 inh conf inactive
O=C(Cc1ccccc1)O/N=C1\CCCc2ccccc21	ASAP1 GAP inh 26.1 | ASAP1 inh confirm inactive
COCCNc1nc(C)c(C(C)=O)s1	ASAP1 GAP inh 26.1 | ASAP1 inh confirm inactive
COc1ccc(-n2nc(C(=O)NCC(=O)NCc3ccc(F)cc3)c3ccccc3c2=O)cc1OC	ARFGAP1 inhibitor 139, ASAP1 GAP inh 43 | ASAP1 inh confirm 49 | ARFGAP1 inh conf 88
c1ccc(Cn2c(SCC3CCC3)nnc2-c2cccnc2)cc1	none (no result: ARFGAP1 inhibitor, ASAP1 GAP inh)
COc1cccc(C(=O)NNC(=O)c2sccc2-n2cccc2)c1	none
CC(Nc1cccc2ccccc12)C(=O)N/N=C/c1ccc([N+](=O)[O-])cc1 (stereo unspecified)	ASAP1 GAP inh 26.2 | ASAP1 inh confirm inactive
COc1cc(/C=C/C(=O)Nc2ccc3nc4n(c(=O)c3c2)CCCC4)cc(OC)c1OC	ARFGAP1 inhibitor 25, ASAP1 GAP inh 27 | ASAP1 inh confirm 43 | ARFGAP1 inh conf 38
COC(=O)c1ccc(NC(=O)c2cn(-c3ccccc3)nc2-c2ccncc2)cc1	ARFGAP1 inhibitor 30, ASAP1 GAP inh 31 | ASAP1 inh confirm 51 | ARFGAP1 inh conf 61
COCCCNC(=O)C[C@H]1C[C@@]2(C(=O)OC)C(=C[C@H](C(C)C)O[C@@H]2C2CC2)N(CCc2ccc(OC)c(OC)c2)C1=O	none (no result: ARFGAP1 inhibitor, ASAP1 GAP inh)
CC(=O)C1(C(=O)NC2CCCC2)CC(c2ccccn2)=NO1 (stereo unspecified)	none (no result: ARFGAP1 inhibitor, ASAP1 GAP inh)
COC(=O)c1cc(-c2cc(F)cc(OC)c2)c(=O)n2c1CCC2	none (no result: ARFGAP1 inhibitor, ASAP1 GAP inh)
O=C(Nc1ccccc1)Nc1sccc1-c1nc2ccccc2s1	none
O=C(CSc1nnnn1-c1ccccc1)Nc1nsc(-c2ccc(Cl)cc2)n1	ARFGAP1 inhibitor 44, ASAP1 GAP inh 26 | ASAP1 inh confirm 45 | ARFGAP1 inh conf 58
COc1ccc(CN2C/C(=C/c3ccc(C)cc3)N3C(=O)C[C@@H](c4ccccc4)N=C23)c(OC)c1	none (no result: ARFGAP1 inhibitor, ASAP1 GAP inh)
NC(=O)C1CCN(C2=C(Cl)C(=O)c3ccccc3C2=O)CC1	ARFGAP1 inhibitor 29, ASAP1 GAP inh 41 | ASAP1 inh confirm inactive | ARFGAP1 inh conf inactive
O=C(CSc1nn(-c2ccccc2)c(=S)s1)Nc1ncccn1	ASAP1 GAP inh 26 | ASAP1 inh confirm 44
OC(c1cccc(Cl)c1)c1nc(-c2cccc3cccnc23)cs1 (stereo unspecified)	none
Cn1c(=O)c2cc(NCc3ccccc3)nnc2n(C)c1=O	ARFGAP1 inhibitor 28, ASAP1 GAP inh 44 | ASAP1 inh confirm inactive | ARFGAP1 inh conf inactive
O=C(Nc1ccc(S(=O)(=O)N2CCOCC2)cc1)c1cc(-c2ccccc2O)n[nH]1	none
CCOc1ccc(-n2c(SCC(=O)Nc3ccccc3-c3ccccc3)nnc2-c2cccs2)cc1	none (no result: ARFGAP1 inhibitor, ASAP1 GAP inh)
O=S1(=O)c2ccc(Br)cc2OC[C@@H](Cc2ccccc2)N1Cc1cn(CC2CCCCC2)nn1	none (no result: ARFGAP1 inhibitor, ASAP1 GAP inh)
C[n+]1c(-c2ccc(C=NNC(=O)c3ccc(C(=O)NN=Cc4ccc(-c5cn6ccccc6[n+]5C)cc4)cc3)cc2)cn2ccccc21	ARFGAP1 inhibitor 66, ASAP1 GAP inh 42 | ASAP1 inh confirm 50 | ARFGAP1 inh conf 90
O=C(OCCN1CCN(C2CN(Cc3cn(Cc4ccccc4Cl)nn3)S(=O)(=O)C2)CC1)c1cc2ccccc2o1 (stereo unspecified)	none (no result: ARFGAP1 inhibitor, ASAP1 GAP inh)
COc1ccc(-c2cc(NC=O)c3ncc(-c4ccc(C(C)=O)cc4)n3c2)cc1OC	ARFGAP1 inhibitor 28, ASAP1 GAP inh 45 | ASAP1 inh confirm 61 | ARFGAP1 inh conf 50
COc1ccccc1NS(=O)(=O)c1cc(NC(=O)/C=C/c2cccs2)ccc1N1CCOCC1	ASAP1 GAP inh 31.6 | ASAP1 inh confirm inactive
C#CCOCCOCCOCCNc1nc(N2CCN(C(=O)Cn3cc(CCCN=C(N)N)nn3)CC2)nc(N2CCN(C(=O)[C@H](Cc3ccc(O)cc3)n3cc(CCO)nn3)CC2)n1	none (no result: ARFGAP1 inhibitor, ASAP1 GAP inh)
CC[n+]1ccc(/C=C/c2ccc(N(C)C)cc2)c2ccccc21	ARFGAP1 inhibitor 37, ASAP1 GAP inh 43, DDE Tn6 FP inh 39 | ASAP1 inh confirm 53 | ARFGAP1 inh conf 50
Cn1c(N)c(C(=O)COC(=O)CCc2nc3ccccc3s2)c(=O)n(C)c1=O	ASAP1 GAP inh 31.3 | ASAP1 inh confirm inactive
Cc1cccc(N(CC(=O)N2CCN(c3ccccc3F)CC2)S(C)(=O)=O)c1	none
C=CCN(C/C(=N\O)c1sc(C(=O)OCC)nc1C)c1cccc(Br)c1	ASAP1 GAP inh 25.7 | ASAP1 inh confirm inactive
COc1ccc(/C=C2\Oc3cc(OCC(=O)N4CCC(C(=O)O)CC4)ccc3C2=O)c(OC)c1OC	ARFGAP1 inhibitor 31, ASAP1 GAP inh 32 | ASAP1 inh confirm 35 | ARFGAP1 inh conf 41
CCOc1ccc(C(=O)Nc2cccc(-c3cc4ccccc4oc3=O)c2)cc1[N+](=O)[O-]	ARFGAP1 inhibitor 42, ASAP1 GAP inh 26 | ASAP1 inh confirm 37 | ARFGAP1 inh conf 46
Brc1ccc(Cn2nnc(-c3ccc(N4CCOCC4)cc3)n2)cc1	none (no result: ARFGAP1 inhibitor, ASAP1 GAP inh)

Compound activity (PubChem)
